Laboratory results: ChEMBL document CHEMBL3351740, “Identification of a novel aminotetralin class of HDAC6 and HDAC8 selective inhibitors” (J Med Chem, 2014)

Tests used:
Liver microsome = experiment: Stability in human liver microsomes at 1 uM after 3 to 30 mins by LC-MS/MS analysis; assay type: ADME
Outline: (§1)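 Liver microsomes at 0.5 mg/mL (human or mouse) in 100 mM potassium phosphate, pH 7.4, with 1 μM compound, prewarmed 10 min at 37 °C. Reaction started with NADPH (10 mM) and stopped at 0, 3, 6, 9, 15 and 30 min with ice-cold methanol holding tolbutamide internal standard. Centrifuged 10 min at 4 °C; supernatant analysed by LC-MS/MS.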

Liver = experiment: Stability in mouse liver microsomes at 1 uM after 3 to 30 mins by LC-MS/MS analysis; assay type: ADME; outline: as §1

- Stability (Liver microsome): Stable
- Stability (Liver): Stable
SMILES: O=C(NO)c1ccc2c(c1)C[C@H](Nc1nccc(-c3cccnc3)n1)CC2
